What was measured:
[1] = tested on: Human immunodeficiency virus 1; test: Antiviral activity against HIV1 isolate with RT 101E, 103N mutation relative to wild type; format: functional
[2] = tested on: Human immunodeficiency virus 1; test: Antiviral activity against HIV1 isolate with RT 101E mutation relative to wild type; format: functional
[3] = tested on: Human immunodeficiency virus 1; test: Antiviral activity against HIV1 isolate with RT 98G, 190A mutation relative to wild type; format: functional
Outline: (§1)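 VSV-G-pseudotyped pNL4-3.Luc.R−E− molecular clones carrying the RT mutations, single-round infection of HeLa-JC53 cells (15,000/well) at MOI 0.03. Compounds serially diluted 1:4 in DMSO then in phenol red-free DMEM with 2% FBS, final DMSO 0.2%. Incubated 48 h at 37°C, 5% CO2. Luciferase read-out by chemiluminescence gives the EC50. Fold change is relative to wt virus, mean of two tests.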

[4] = tested on: Human immunodeficiency virus 1; test: Antiviral activity against HIV1 isolate with RT 98G, 108I, 181C mutation relative to wild type; format: functional
Outline: (§2)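 Mutant RT clones built in pNL4-3.Luc.R−E− reporter, VSV-G-pseudotyped, single-round infection of HeLa-JC53 cells (15,000/well, MOI 0.03) with 1:4 serial compound dilutions in DMEM (phenol red-free), 2% FBS, 0.2% final DMSO; 48 h at 37°C, 5% CO2; luciferase chemiluminescence read-out. Fold change in EC50 relative to wild-type virus; mean of two tests.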

[5] = tested on: Human immunodeficiency virus 1; test: Antiviral activity against HIV1 isolate with RT 98G, 103N, 108I mutation relative to wild type; format: functional; outline: as §2
[6] = tested on: Human immunodeficiency virus 1; test: Antiviral activity against HIV1 isolate with RT 98G, 103N, 181C mutation relative to wild type; format: functional; outline: as §2
[7] = tested on: Human immunodeficiency virus 1; test: Antiviral activity against HIV1 isolate with RT 179A mutation relative to wild type; format: functional; outline: as §2
[8] = tested on: Human immunodeficiency virus 1; test: Antiviral activity against HIV1 isolate with RT 103N, 188L mutation relative to wild type; format: functional
[9] = tested on: Human immunodeficiency virus 1; test: Antiviral activity against HIV1 isolate with RT 179E mutation relative to wild type; format: functional; outline: as §2
[10] = tested on: Human immunodeficiency virus 1; test: Antiviral activity against HIV1 isolate with RT 181V mutation relative to wild type; format: functional; outline: as §2
[11] = tested on: Human immunodeficiency virus 1; test: Antiviral activity against HIV1 isolate with RT 101N, 103N mutation relative to wild type; format: functional
[12] = tested on: Human immunodeficiency virus 1; test: Antiviral activity against HIV1 isolate with RT 101H mutation relative to wild type; format: functional
[13] = tested on: Human immunodeficiency virus 1; test: Antiviral activity against HIV1 isolate with RT 98G mutation relative to wild type; format: functional; outline: as §2
[14] = tested on: Human immunodeficiency virus 1; test: Antiviral activity against HIV1 isolate with RT 101E, 181C, 190S mutation relative to wild type; format: functional
[15] = tested on: Human immunodeficiency virus 1; test: Antiviral activity against HIV1 isolate with RT 103N, 181C, 190A mutation relative to wild type; format: functional
[16] = tested on: Human immunodeficiency virus 1; test: Antiviral activity against HIV1 isolate with RT 103N, 190S mutation relative to wild type; format: functional; outline: as §2
[17] = tested on: Human immunodeficiency virus 1; test: Antiviral activity against HIV1 isolate with RT 101Q, 181C mutation relative to wild type; format: functional
[18] = tested on: Human immunodeficiency virus 1; test: Antiviral activity against HIV1 isolate with RT 101P, 103N mutation relative to wild type; format: functional
[19] = tested on: Human immunodeficiency virus 1; test: Antiviral activity against HIV1 isolate with RT 103Q mutation relative to wild type; format: functional; outline: as §2
[20] = tested on: Human immunodeficiency virus 1; test: Antiviral activity against HIV1 isolate with RT 179T mutation relative to wild type; format: functional; outline: as §2
[21] = tested on: Human immunodeficiency virus 1; test: Antiviral activity against HIV1 isolate with RT 101Q, 103N, 225H mutation relative to wild type; format: functional
[22] = tested on: Human immunodeficiency virus 1; test: Antiviral activity against HIV1 isolate with RT 101P, 190A mutation relative to wild type; format: functional
[23] = tested on: Human immunodeficiency virus 1; test: Antiviral activity against HIV1 isolate with RT 103N, 181C mutation relative to wild type; format: functional
[24] = tested on: Human immunodeficiency virus 1; test: Antiviral activity against HIV1 isolate with RT 103R, 179D mutation relative to wild type; format: functional; outline: as §2
[25] = tested on: Human immunodeficiency virus 1; test: Antiviral activity against HIV1 isolate with RT 103S, 190A mutation relative to wild type; format: functional; outline: as §2
[26] = tested on: Human immunodeficiency virus 1; test: Antiviral activity against HIV1 isolate with RT 103R, 179D, 188L mutation relative to wild type; format: functional; outline: as §2
[27] = tested on: Human immunodeficiency virus 1; test: Antiviral activity against HIV1 isolate with RT 101E, 181C, 190A mutation relative to wild type; format: functional
[28] = tested on: Human immunodeficiency virus 1; test: Antiviral activity against HIV1 isolate with RT 103N, 108I, 190A mutation relative to wild type; format: functional
[29] = tested on: Human immunodeficiency virus 1; test: Antiviral activity against HIV1 isolate with RT 106L, 188L mutation relative to wild type; format: functional; outline: as §2
[30] = tested on: Human immunodeficiency virus 1; test: Antiviral activity against HIV1 isolate with RT 101E, 190A mutation relative to wild type; format: functional
[31] = tested on: Human immunodeficiency virus 1; test: Antiviral activity against HIV1 isolate with RT 103N mutation relative to wild type; format: functional
[32] = tested on: Human immunodeficiency virus 1; test: Antiviral activity against HIV1 isolate with RT 100I, 103N mutation relative to wild type; format: functional
[33] = tested on: Human immunodeficiency virus 1; test: Antiviral activity against HIV1 isolate with RT 190S mutation relative to wild type; format: functional; outline: as §2
[34] = tested on: Human immunodeficiency virus 1; test: Antiviral activity against HIV1 isolate with RT 103N, 108I, 225H mutation relative to wild type; format: functional
[35] = tested on: Human immunodeficiency virus 1; test: Antiviral activity against HIV1 NL4-3 with Y188L mutation in Hela-JC53 cells in the presence of 10% human serum after 48 hrs; format: functional, organism-based; details: Human immunodeficiency virus 1, NL4-3, Hela-JC53, 48 h
Outline: (§3)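 VSV-G-pseudotyped Y188L NL4-3.Luci.R−E− virus (MOI 0.03) infecting HeLa-JC53 cells (1.5 × 10^4) in phenol red-free DMEM with 2% FBS. Serially diluted compound was added, then heat-inactivated human serum at final 0, 5, 10, 20, 30, 40 or 50%. Cultures ran 48 h at 37°C in 5% CO2, read by Bright-Glo luciferase chemiluminescence. EC50 was taken by nonlinear regression.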

[36] = AUC in dog at 10 mg/kg, iv; format: ADME, organism-based, Canis lupus familiaris; parameters: dose 10 mg/kg, route intravenous; details: plasma
[37] = tested on: Human immunodeficiency virus 1; test: Antiviral activity against HIV1 isolate with RT K103N-L100I mutation; format: functional, organism-based; outline: as §1
[38] = tested on: Human immunodeficiency virus 1; test: Antiviral activity against wild type HIV1 NL4-3 in Hela-JC53 cells after 48 hrs; format: functional, organism-based; details: Human immunodeficiency virus 1, NL4-3, Hela-JC53, 48 h
Outline: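 Single-round assay in HeLa-JC53 cells (15,000/well) using VSV-G-pseudotyped pNL4-3.Luc.R−E−-derived virus at MOI 0.03. Compounds serially diluted 1:4 in DMSO then medium (2% FBS; final DMSO 0.2%). Incubated 48 h at 37°C in 5% CO2. Luciferase chemiluminescence read-out; EC50 determined.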

[39] = tested on: Human immunodeficiency virus 1; test: Antiviral activity against HIV1 isolate with RT Y181C mutation; format: functional, organism-based; outline: as §1
[40] = tested on: Human immunodeficiency virus 1; test: Antiviral activity against HIV1 NL4-3 with Y188L mutation in Hela-JC53 cells after 48 hrs; format: functional, organism-based; details: Human immunodeficiency virus 1, NL4-3, Hela-JC53, 48 h; outline: as §3
[41] = biological target: Human immunodeficiency virus type 1 reverse transcriptase (Human immunodeficiency virus 1, UniProt Q72547); test: Inhibition of HIV1 reverse transcriptase
Outline: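 E. coli-expressed HIV-1 RT (1 nM) with 16 μg/ml poly(rA)/oligo(dT)18 and 2 μM α-33P-TTP, 0–100 μM inhibitor. Buffer: 50 mM Tris-HCl pH 7.5, 5 mM MgCl2, 1 mM DTT, 60 μg/ml BSA. Run 1 h at 25°C, then TCA/pyrophosphate precipitation and radioactivity counted. IC50 = 50% inhibition of RT activity.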

[42] = tested on: Human immunodeficiency virus 1; test: Antiviral activity against HIV1 isolate with RT K103N-P225H mutation; format: functional, organism-based; outline: as §1

Question: With `Cc1ccnc2c1NC(=O)c1cccnc1N2C1CC1` [NEVIRAPINE] as the molecule, how does the Fold change [1] read?
Answer: >100

Question: And the Fold change [2]?
Answer: 42

Question: And the Fold change [3]?
Answer: >100

Question: And the Fold change [4]?
Answer: >100

Question: And the Fold change [5]?
Answer: >100

Question: And the Fold change [6]?
Answer: >100

Question: And the Fold change [7]?
Answer: 0.4

Question: What about the Fold change [8] of the same molecule?
Answer: >100

Question: And the Fold change [9]?
Answer: 1.9

Question: What about the Fold change [10] of the same molecule?
Answer: >100

Question: What about the Fold change [11] of the same molecule?
Answer: 32

Question: And the Fold change [12]?
Answer: 12

Question: What about the Fold change [13] of the same molecule?
Answer: 5.9

Question: And the Fold change [14]?
Answer: >100

Question: And the Fold change [15]?
Answer: >100

Question: And the Fold change [16]?
Answer: >100

Question: What about the Fold change [17] of the same molecule?
Answer: >100

Question: What about the Fold change [18] of the same molecule?
Answer: >100

Question: What about the Fold change [19] of the same molecule?
Answer: 1

Question: And the Fold change [20]?
Answer: 0.5

Question: And the Fold change [21]?
Answer: >100

Question: What about the Fold change [22] of the same molecule?
Answer: >100

Question: And the Fold change [23]?
Answer: >100

Question: What about the Fold change [24] of the same molecule?
Answer: 1.3

Question: And the Fold change [25]?
Answer: >100

Question: What about the Fold change [26] of the same molecule?
Answer: >100

Question: What about the Fold change [27] of the same molecule?
Answer: >100

Question: And the Fold change [28]?
Answer: >100

Question: What about the Fold change [29] of the same molecule?
Answer: >100

Question: And the Fold change [30]?
Answer: >100

Question: And the Fold change [31]?
Answer: 51

Question: And the Fold change [32]?
Answer: 42

Question: And the Fold change [33]?
Answer: >100

Question: And the Fold change [34]?
Answer: >100

Question: With `NS(=O)(=O)c1ccc(NC(=O)CSc2nnc(Br)n2-c2ccc(C3CC3)c3ccccc23)c(Cl)c1` as the molecule, how does the Fold change [1] read?
Answer: 0.9

Question: And the EC50 [35]?
Answer: 20.7 nM

Question: And the Fold change [2]?
Answer: 11

Question: What about the AUC [36] of the same molecule?
Answer: 20900 ng·h/mL

Question: And the Fold change [3]?
Answer: 16

Question: What about the EC50 [37] of the same molecule?
Answer: 0.05 nM

Question: And the Fold change [4]?
Answer: 15

Question: And the Fold change [5]?
Answer: 2.2

Question: And the EC50 [38]?
Answer: 0.6 nM

Question: And the Fold change [6]?
Answer: 4.2

Question: And the Fold change [7]?
Answer: 0.6

Question: What about the Fold change [8] of the same molecule?
Answer: 3.9

Question: What about the Fold change [9] of the same molecule?
Answer: 2.4

Question: And the EC50 [39]?
Answer: 0.23 nM

Question: And the EC50 [40]?
Answer: 3.7 nM

Question: What about the Fold change [10] of the same molecule?
Answer: 20

Question: And the Fold change [11]?
Answer: 0.6

Question: And the Fold change [12]?
Answer: 2.5

Question: What about the Fold change [13] of the same molecule?
Answer: 2.4

Question: And the Fold change [14]?
Answer: >100

Question: What about the Fold change [15] of the same molecule?
Answer: >100

Question: And the Fold change [16]?
Answer: 18

Question: What about the Fold change [17] of the same molecule?
Answer: 8.9

Question: What about the Fold change [18] of the same molecule?
Answer: 2.2

Question: And the Fold change [19]?
Answer: 1.4

Question: What about the Fold change [20] of the same molecule?
Answer: 1.3

Question: What about the Fold change [21] of the same molecule?
Answer: 3.9

Question: And the Fold change [22]?
Answer: 92

Question: And the IC50 [41]?
Answer: 4 nM

Question: What about the Fold change [23] of the same molecule?
Answer: 10

Question: And the Fold change [24]?
Answer: 0.3

Question: What about the Fold change [25] of the same molecule?
Answer: >100

Question: And the Fold change [26]?
Answer: >100

Question: And the Fold change [27]?
Answer: >100

Question: And the EC50 [42]?
Answer: 0.13 nM

Question: What about the Fold change [28] of the same molecule?
Answer: 20

Question: And the Fold change [29]?
Answer: >100

Question: And the Fold change [30]?
Answer: 83

Question: What about the Fold change [31] of the same molecule?
Answer: 0.7

Question: What about the Fold change [32] of the same molecule?
Answer: 0.9

Question: What about the Fold change [33] of the same molecule?
Answer: 3.9

Question: And the Fold change [34]?
Answer: 2.6

From ChEMBL document CHEMBL1142195, “A novel nonnucleoside analogue that inhibits human immunodeficiency virus type 1 isolates resistant to current nonnucleoside reverse transcriptase inhibitors” (Antimicrob Agents Chemother, 2007)
